# High-throughput results from PubChem BioAssay.
# DYRK1A inh – rat Dyrk1A kinase inhibitors, primary screen, biochemical, single point, plate reader. actives 0.43% (n = 310,000). ADP-Glo luminescence, NFATc1 peptide. Dual specificity tyrosine-phosphorylation-regulated kinase 1A (Rattus norvegicus), Q63470. inhibition, % at 12.5 µM; in the data active means inhibition above about 50%;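 further: plate controls were vehicle with enzyme for no effect and no enzyme for full effect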
# STK33 inh – inhibitors of purified STK33 kinase, primary screen, biochemical, ADP-Glo luminescence, homogeneous, cell-free; inhibition, % at 10 µM; actives 0.073% (n = 320,000); MBP phosphorylation;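 active means inhibition at or above 25%, using the most active replicate where run in duplicate; inactive means inhibition below 25%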
# GSK3beta inhib – human GSK3beta kinase inhibitors, primary screen, biochemical, cell-free homogeneous, HTS; Glycogen synthase kinase-3 beta (Homo sapiens), P49841; AID 2097, 2009; activity score (negative = inhibition), % at 10 µM; actives 0.038% (n = 300,000); GST-GSK3beta kinase, ADP-Glo luminescence, 60 min; stronger effect = lower value;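 active means more than half of replicate wells score below -50%, meaning over 50% inhibition versus plate controls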;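 further: 0% = median DMSO wells and -100% = median GW8510 positive control wells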
#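 Test system – GST-tagged human GSK3beta kinase, cell-free · Incubation – 60 min enzyme reaction, room temperature · Signal – ADP-Glo luminescence · Also added – peptide substrate and ATP at 25 µM · Controls – DMSO neutral wells and GW8510 at 20 µM as positive · Buffer or medium – Tris/MgCl2 kinase buffer · Measure – Luminescence-derived activity versus plate DMSO and GW8510 wells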
# GSK3 alpha inh – blockers of GSK3A enzyme activity – biochemical, luminescence, cell-free homogeneous, HTS, primary screen; Glycogen synthase kinase-3 alpha (Homo sapiens), P49840; GSK-3 alpha kinase, ADP-Glo luminescence, 60 min; inhibition, % at 10 µM; actives 0.1% (n = 320,000);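 active means more than half of replicates show inhibition above 20%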;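 further: GST-tagged GSK-3 alpha with peptide substrate and 25 µM ATP; 0% = DMSO neutral wells and 100% = GW8510 positive control wells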
# Target sequence (P49840 whole entry, looked up): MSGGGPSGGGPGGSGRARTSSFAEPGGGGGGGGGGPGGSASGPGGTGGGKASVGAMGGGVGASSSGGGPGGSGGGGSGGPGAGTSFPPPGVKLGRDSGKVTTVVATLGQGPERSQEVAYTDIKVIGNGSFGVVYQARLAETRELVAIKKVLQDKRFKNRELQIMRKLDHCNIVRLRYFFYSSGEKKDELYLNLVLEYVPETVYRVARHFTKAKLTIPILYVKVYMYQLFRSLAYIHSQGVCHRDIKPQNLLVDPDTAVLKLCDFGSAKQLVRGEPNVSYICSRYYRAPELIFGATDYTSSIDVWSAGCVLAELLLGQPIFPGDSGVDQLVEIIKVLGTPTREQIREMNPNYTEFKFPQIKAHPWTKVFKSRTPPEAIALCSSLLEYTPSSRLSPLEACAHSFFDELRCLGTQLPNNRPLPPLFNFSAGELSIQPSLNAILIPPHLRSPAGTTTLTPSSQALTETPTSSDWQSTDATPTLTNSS
# CDK5 inh – inhibitors of human CDK5/p35 kinase, primary screen, biochemical, single concentration; AID 488839, 2010; inhibition, % at 10 µM; actives 0.01% (n = 330,000); Recombinant CDK5/p35, ADP-Glo luminescence, 60 min; Cyclin-dependent kinase 5 (Homo sapiens) + Cyclin-dependent kinase 5 activator 1 (Homo …;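 active means highest replicate inhibition of at least 50% and at least 75% of replicates reaching 50%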;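 further: plate controls were DMSO neutral control for no effect and GW8510 at 10 µM for full effect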
# ADP-Glo artifact – ADP-Glo luciferase interference without Dyrk1A, dose response, artefact control for Dyrk1A inhibitor project, biochemical, luminescence, cherry-pick, set 02. shares compounds with DYRK1A inh. ADP-Glo luciferase artifact assay, no Dyrk1A. AC50, µM (top dose mostly 12 µM), inactives show top-dose activity change, negative = inhibition. 1,300 tested, under 10 active. AID 588348, 2011;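 active means fitted half-maximal dose AC50 no more than ten times the top valid tested dose, with luminescence dropping as dose rises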
# * hit, by the source's call; . = not tested or not shown. This is one part of a sample in which hits are shown more often than they occur.
SMILES,DYRK1A inh,STK33 inh,GSK3beta inhib,GSK3 alpha inh,CDK5 inh,ADP-Glo artifact
CCOc1ccc2ccccc2c1/C=N/NC(=O)CNC(=O)C(c1ccccc1)c1ccccc1,-74,-1,-1,-2,0,.
CS(=O)(=O)c1ccc2c(c1)sc1nc(=O)c(/C=C3/C=CC(=O)C(O)=C3)c(N)n12,55*,2,0,8,0,10%
O=C(Nc1nc(-c2ccc3c(c2)OCO3)cs1)C1COc2ccccc2O1 (centres undefined),20,0,-2,-1,-2,.
O=C(Nc1cccc(-c2nc3cccnc3s2)c1)c1ccc(Cl)nc1,5,-1,-2,-3,-3,.
Cc1cccc(NC2=C/C(=N/S(=O)(=O)c3cccs3)c3ccccc3C2=O)c1,-2,1,.,0,1,.
Cc1ccc2nc(/C(C#N)=C\c3cc(O)ccc3[N+](=O)[O-])[nH]c2c1,77*,4,-1,4,0,6%
CCC1NC(C(=O)O)Cc2c1[nH]c1ccccc21 (centres undefined),50*,3,-4,8,3,8%
CCOc1ccc(NC(=O)CSc2nnc(NC(=O)C3CC3)s2)cc1,-3,-3,1,2,1,.
O=C(NCCCN1CCCC1=O)c1cccc(S(=O)(=O)N2CCN(c3ccc(F)cc3)CC2)c1,.,0,-1,0,3,.
CCOc1cc2c(C#N)c(N3CCCC3)nc(N)c2c(N)n1,-1,0,5,5,-2,.
CCC1COCCS(=O)(=O)N1Cc1ccccc1 (centres undefined),55*,12,-2,15,0,8%
O=c1c(-c2ccc(O)cc2)coc2cc(O)ccc12,31,1,4,4,2,.
O=C(O)c1[nH]c2ccc([N+](=O)[O-])cc2c1-c1ccccc1,53*,3,3,37,1,9%
CCOc1c(C)cnc2c1c(=O)n(Cc1c(F)cccc1Cl)c(=O)n2C,-6,0,-1,-4,-1,.
COc1cc(/C=C2/SC(N)=NC2=O)ccc1Oc1ccc([N+](=O)[O-])cc1[N+](=O)[O-],38,-1,-1,-1,2,.
O=C(CN1CCOCC1)Nc1nc2ccc([N+](=O)[O-])cc2s1,81*,7,-1,1,2,9%
CCOc1ccc(CNCCN2CCCC2)cc1,27,-1,-4,0,0,.
CC(C)(C)OC(=O)N1CCC(Cc2cc(-c3ccc(Cl)cc3)no2)(C(=O)O)CC1,2,-1,0,-11,1,.
COC(=O)c1ccc2c(c1O)C(=O)c1ccccc1C2=O,7,2,1,2,2,.
N#Cc1c(C(F)(F)F)cc(-c2cccc(Cl)c2)[nH]c1=O,54*,2,4,0,0,8%
COc1ccc2[nH]c(C(=O)N/N=C/c3ccc(OC)c(O)c3)cc2c1,63*,0,-2,1,-2,9%
COc1ccc(N2Nc3n[nH]c(N)c3N2)cc1,61*,11,-2,19,2,10%
Brc1ccc(CN2CCCCCC2)cc1,.,-1,-4,3,-2,.
CC(=O)N[C@H]1[C@H]([C@H](O)[C@H](O)CO)O[C@](O)(C(=O)O)C[C@@H]1O,7,.,.,.,1,.
NC1=NC(=O)/C(=C\c2ccc(-c3ccc(Cl)cc3)o2)S1,58*,0,1,9,2,7%
SMILES,DYRK1A inh,STK33 inh,GSK3beta inhib,GSK3 alpha inh,CDK5 inh,ADP-Glo artifact
COc1ccc(CCN(C)S(=O)(=O)c2ccc(Cl)nc2)cc1OC,0,-2,2,.,-1,.
Cc1cnc(NC(=O)c2ccc(OCC3CCCO3)cc2)s1 (centres undefined),.,8,-1,0,0,.
CC1(C)CC(=O)c2sc(NC(=O)C3CC3)nc2C1,4,-1,3,-1,-2,.
N#Cc1nc(-c2cccs2)oc1NCc1ccccc1Cl,51*,1,-6,13,-1,11%
COc1ccccc1C(=O)C1CCCN(Cc2cn[nH]c2C2CCCCC2)C1 (centres undefined),-4,0,2,-6,1,.
O=[N+]([O-])c1ccccc1-c1cc(-c2ccccc2O)n[nH]1,51*,1,2,-2,0,11%
COC(=O)C1=C(C)N(CCCC(=O)O)C(=O)NC1c1ccc(Cl)cc1 (centres undefined),56*,0,1,-2,2,7%
CC[N+](C)(C)CCN(Cc1ccc(Cl)cc1)c1ccccn1,-2,-1,7,0,0,.
COC(=O)CSc1ncnc2c1sc1nc3c(cc12)COC(C)(C)C3,6,-1,-1,45,-3,.
Oc1cccc2c(-c3nn[nH]n3)ccnc12,70*,-2,.,1,-4,12%
Cc1ccsc1/C=N/NC(=O)c1nnn(-c2nonc2N)c1CN(C)c1ccccc1,-3,0,-1,13,-2,.
Cc1cc(C(C#N)c2ccccc2)n2ncnc2n1 (centres undefined),0,-2,.,47,0,.
Cc1ccc(S(=O)(=O)C2(C(=O)N3CCN(c4ccccc4F)CC3)CC2)cc1,-2,0,3,1,0,.
Cn1c(-c2ccccc2)c(C=O)c2ccccc21,78*,1,-3,1,-1,7%
COc1cccc(-c2noc(N)c2C#N)c1,63*,2,-2,5,4,7%
Cc1nc2nc(C)c(NS(=O)(=O)c3ccc(Cl)cc3)c(=O)n2[nH]1,0,-1,.,0,0,.
CCOCC(=O)Nc1nc2c(s1)C(=O)CC(C)(C)C2,57*,-1,0,-1,0,9%
COc1ccc(-n2ccc(-c3nn(-c4cccc(C(F)(F)F)c4)ccc3=O)n2)cc1,51*,-1,-5,.,0,6%
COc1ccc(-c2ccc(=O)n(Cc3cccc([N+](=O)[O-])c3)n2)cc1,64*,-2,3,-3,-3,7%
O=C(O)c1cc2ccccc2c2cc(Br)ccc12,69*,-2,2,3,-1,8%
COc1ccc2c(Cl)c(C(N)=O)sc2c1,84*,3,2,1,0,9%
COc1ccc(N(CC(=O)Nc2ccc3c(c2)OCCO3)S(=O)(=O)c2c(C)nn(C)c2C)cc1,56*,1,-1,-5,-1,11%
O=C(CC(SCCO)c1ccc2c(c1)OCO2)c1ccco1 (centres undefined),84*,2,-1,17,2,8%
Cc1cc(C)cc(N=Cc2c(O)c3ccccc3oc2=O)c1,.,-2,5,-1,0,.
